Consider six compounds from ChEMBL document CHEMBL3576864, “Striatoids A-F, Cyathane Diterpenoids with Neurotrophic Activity from Cultures of the Fungus Cyathus striatus” (J Nat Prod, 2015).

Active and inactive are the calls of the source. The calls are words filed in the database; no cut-off is given here.

The subject of assay [1] is PC-12. In words: Neurotrophic activity in rat PC12 cells assessed as enhancement of NGF-induced neurite outgrowth after 48 hrs by inverted microscopic analysis. The assay is classed as functional, cell-based. The procedure, abridged: (§1)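 PC-12 cells grown in F-12 (Ham) with 10% heat-inactivated HS, 5% FBS, penicillin/streptomycin, 37 °C, 5% CO2. Seeded on poly-L-lysine wells (2 × 10^4 cells/mL), 24 h. Switched to low serum (1% HS, 0.5% FBS), then dosed 10–40 μM with NGF 20 ng/mL (vehicle 0.1% DMSO), triplicate wells, 48 h. Phase-contrast scoring: ≥100 cells in each of five random fields; neurite ≥ one cell body = positive, as % of cells.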

Assay [2] has as its system PC-12. In words: Effect on neurite outgrowth in rat PC12 cells at 10 to 40 uM after 48 hrs by inverted microscopic analysis. Format: functional, cell-based. The procedure, abridged:
as §1

For the compound `CC(C)C1=C2[C@H]3CC=C4[C@H]5O[C@H]6CO[C@H]7O[C@@H]([C@@H]4[C@@]7(O)[C@@]6(O)O5)[C@]3(C)CC[C@@]2(C)[C@@H](O)C1`, the Activity entry in assay [1] was “Dose-dependent effect”. In assay [2], the result was inactive.

In the case of `CC(C)C1=C2[C@H]3CC=C4[C@@H]5O[C@]6(O)[C@@]7(O)[C@@H](OC[C@]6(O)O5)O[C@@H]([C@@H]47)[C@]3(C)CC[C@@]2(C)[C@@H](O)C1`, the Activity entry in assay [1] was “Dose-dependent effect”. Also, the result in assay [2] was inactive.

On to `CO[C@H]1O[C@@]2(O)[C@H](O)CO[C@H]3O[C@H]4[C@@H]([C@@H]1CC[C@@H]1C5=C(C(C)C)C[C@H](O)[C@]5(C)CC[C@]14C)[C@]32O`, for which the Activity entry in assay [1] was “Dose-dependent effect”. Moreover, the outcome in assay [2] was inactive.

Take `CC(C)C1=C2[C@H]3CC=C4[C@@H](O)[C@@]5(O)CO[C@H]6O[C@@H]([C@@H]4[C@@]6(O)[C@H]5O)[C@]3(C)CC[C@@]2(C)[C@@H](O)C1`: in assay [1], the Activity result is “Dose-dependent effect”. In assay [2], the outcome was inactive.

For the compound `CC(=O)O[C@@H]1[C@H]2CC[C@@H]3C4=C(C(C)C)C[C@H](O)[C@]4(C)CC[C@@]3(C)[C@H]3O[C@@H]4OC[C@@]1(O)[C@H](O)[C@]4(O)[C@H]23`, the Activity result in assay [1] is “Dose-dependent effect”. Besides, in assay [2], the result was inactive.

`CC(=O)O[C@@H]1C2=CC[C@@H]3C4=C(C(C)C)C[C@H](O)[C@]4(C)CC[C@@]3(C)[C@H]3O[C@@H]4OC[C@@]1(O)[C@H](O)[C@]4(O)[C@H]23`: in assay [1], the Activity entry is “Dose-dependent effect”. The result in assay [2] was inactive.
